This test concerns the target T1, NAD-dependent protein deacetylase sirtuin-3, mitochondrial (Homo sapiens, UniProt Q9NTG7).
T1 sequence (Q9NTG7 whole entry): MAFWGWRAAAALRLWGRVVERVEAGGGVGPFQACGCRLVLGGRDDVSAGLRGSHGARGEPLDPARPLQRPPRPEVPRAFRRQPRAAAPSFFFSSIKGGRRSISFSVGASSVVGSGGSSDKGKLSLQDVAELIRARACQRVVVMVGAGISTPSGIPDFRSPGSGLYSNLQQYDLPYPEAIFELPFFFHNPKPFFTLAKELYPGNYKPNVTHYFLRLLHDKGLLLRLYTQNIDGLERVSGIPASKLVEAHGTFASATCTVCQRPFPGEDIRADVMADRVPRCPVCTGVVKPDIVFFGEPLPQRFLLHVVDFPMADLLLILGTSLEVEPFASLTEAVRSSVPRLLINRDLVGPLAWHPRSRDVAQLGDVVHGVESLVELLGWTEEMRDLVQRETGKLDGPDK
The experiment in a line: Activation of N-terminal his-tagged human SIRT3 (114 to 380 residues) expressed in Escherichia coli in presence of NAD+ by Mass spectrometry assay. The procedure, abridged: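 Mass-spectrometric deacetylation assay using coupled-assay components (1.5 µM Sirt3, 50 µM peptide, 100 µM NAD+, compound 100 µM) in 50 mM Na-phosphate pH 7.8 plus 0.05 µg/µL PNCA to remove nicotinamide; product and substrate peptides quantified.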

As usually defined, the EC50 is the midpoint of the concentration-response curve. For `CCOC(=O)C1=CN(C(=O)c2cc(OC)c(OC)c(OC)c2)C=C(C(=O)OCC)C1c1ccccc1`, the concentration giving a half-maximal response (EC50) turned out to be 100 µM.

Values taken from BindingDB's records for PubMed 36228194 (University of Bayreuth, 2022).
